Screens as filed in PubChem.
M4 PAM – potentiates acetylcholine response at human M4 receptor; 360,000 tested, 0.4% active; CHO-K1 hM4/Gqi5, Fluo-8 calcium fluorescence, ACh EC20; 0% = ACh EC20, 100% = maximal ACh; activation, % at 3 µM;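 active = activation above its plate's cutoff, the mean activation of sample wells plus 3 SD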
CHRM4 antagonist – blocks acetylcholine activation of human M4 receptor. P08173. CHO-hM4 cells, ACh EC80, Fluo-8 calcium fluorescence. inhibition, % at 3 µM. 360,000 tested, 0.73% active;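 active = inhibition above its plate's cutoff, the mean inhibition of sample wells plus 3 SD, cut at about 27% in these data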;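 also: 0% = acetylcholine EC80 with DMSO and 100% = DMSO without agonist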
M4 ag – CHRM4 agonism in calcium assay; AID 624127; CHO-K1 hM4/Gqi5, Fluo-8 calcium fluorescence; vehicle 0%, full acetylcholine response 100%; activation, % at 3 µM; 360,000 tested, 0.14% active;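 active = activation above the run mean over all test wells plus 3 SD, cut at about 32% in these data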;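 also: peak over basal fluorescence ratio per well then scaled between controls; 0% = DMSO wells and 100% = acetylcholine at EC100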
M5 ag – CHRM5 agonism in calcium assay; CHO-K1 hM5 cells, Fluo-8 calcium fluorescence; 0% DMSO wells, 100% maximal acetylcholine response; activation, % at 3 µM; P08912; 360,000 tested, 0.19% active; AID 624037;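 active = activation above the run's mean over test compounds plus 3 SD, cut at about 23% in these data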;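 also: signal is peak over basal fluorescence ratio across the kinetic read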
Target sequence (P08912 whole entry, looked up): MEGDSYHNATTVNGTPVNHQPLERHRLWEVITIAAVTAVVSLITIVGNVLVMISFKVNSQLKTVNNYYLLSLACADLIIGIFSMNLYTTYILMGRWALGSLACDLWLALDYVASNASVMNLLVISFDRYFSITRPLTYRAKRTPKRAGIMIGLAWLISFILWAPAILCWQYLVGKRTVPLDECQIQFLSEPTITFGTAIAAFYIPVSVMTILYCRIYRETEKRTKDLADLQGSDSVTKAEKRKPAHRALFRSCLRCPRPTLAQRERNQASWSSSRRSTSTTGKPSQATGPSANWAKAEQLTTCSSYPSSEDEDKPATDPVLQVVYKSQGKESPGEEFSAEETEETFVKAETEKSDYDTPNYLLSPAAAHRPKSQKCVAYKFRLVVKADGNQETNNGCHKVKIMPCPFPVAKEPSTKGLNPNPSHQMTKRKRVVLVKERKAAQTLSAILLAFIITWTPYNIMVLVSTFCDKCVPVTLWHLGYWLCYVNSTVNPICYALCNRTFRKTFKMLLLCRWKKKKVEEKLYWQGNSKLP
M5 antag – antagonists of human muscarinic M5 receptor (CHRM5); CHO-hM5 cells, Fluo-8 calcium fluorescence, ACh EC80; inhibition, % at 3 µM; P08912; AID 624040; 360,000 tested, 0.59% active;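 active = inhibition above a per-plate cutoff, the mean of that plate's test compounds plus 3 SD, cut at about 27% in these data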;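 also: 0% = acetylcholine EC80 with DMSO and 100% = DMSO without agonist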
M5 PAM – CHRM5 positive allosteric modulation. P08912. CHO-K1 hM5, Fluo-8 calcium, ACh EC20 PAM; 0% = ACh EC20, 100% = ACh EC100. activation, % at 3 µM. 360,000 tested, 0.3% active. AID 624038;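 active = activation above the run cutoff, the mean activation of all test compounds plus 3 SD, cut at about 18% in these data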
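Assay system: CHO-K1 hM5 cells. Also added: acetylcholine at EC20 concentration, added after compound. Dosing: 3 µM, single dose. Times: compound preincubation 140 s before EC20 acetylcholine addition. Signal: Fluo-8 calcium fluorescence. Measure: % activation relative to EC20 and EC100 ACh responses. Repeats: singlicate, one well per test compound.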
Starred values were filed as active, the others as inactive. Sampled rows, rich in hits. Any-hit rate of the full collection: about 1.9%.

SMILES	M4 PAM	CHRM4 antagonist	M4 ag	M5 ag	M5 antag	M5 PAM
CC(=O)Nc1ccc(S(=O)(=O)N2CCCC2C(=O)Nc2ccc(F)cc2)cc1 (stereo unspecified)	7	4	1	-1	-4	4
COCCN1Cc2cccc(C(=O)Nc3c(C)cc(C)cc3C)c2C1=O	12	-1	1	22	-4	37*
Cc1sc2ncn(CC(=O)N3CCC(C(N)=O)CC3)c(=O)c2c1S(=O)(=O)N1CC(C)CC(C)C1 (stereo unspecified)	15*	-18	3	-3	16	-5
O=C(Cc1ccc(Cl)cc1)Nc1ccc(Cl)cn1	-2	-3	-1	0	-8	21*
COC(=O)c1ccc(CN2CCC(Oc3cccc(C(=O)N4CCOCC4)c3)CC2)cc1	-15	61*	4	-7	67*	-13
C=CCN1CN(Cc2ccco2)CNC1=S	-3	18	0	-1	3	0
O=C(Nc1ccc(Cl)cc1)c1ccc(CN2CCc3ccccc3C2)cc1	-8	12	3	-8	4	-2
CCOC(=O)Cc1csc(SCC(=O)Nc2cc(Cl)ccc2Oc2ccccc2)n1	-10	45*	8	-3	20	-16
CC(=O)OCCNc1cc(Sc2nc3ccccc3[nH]2)c2nonc2c1[N+](=O)[O-]	-5	41*	2	-3	20	-6
C(=C\c1ccccc1)/CN1CCN(C(c2cc3ccccc3o2)c2nnnn2-c2ccc3c(c2)OCCO3)CC1 (stereo unspecified)	-10	13	1	-4	42*	-23
COc1ccc(-n2c(C)c(C(C)=O)c(C(C)=O)c2C)cc1OC	17*	-20	1	-2	-5	-3
COc1ccc(CCN2C(=O)CC(Sc3ncccc3C(=O)O)C2=O)cc1OC (stereo unspecified)	32*	-14	0	-2	-8	26*
COc1nc(NCCO)nc(Nc2ccc([N+](=O)[O-])cc2)n1	25*	-2	2	1	9	0
Cc1ccc2cc(F)ccc2n1	-5	0	0	2	4	-5
Cc1ccc2cc(CNC[C@H]3O[C@@H](n4cc(C)c(=O)[nH]c4=O)C[C@@H]3O)c(N3CCOCC3)nc2c1	2	-14	0	1	8	2
O=C(COC(=O)c1ccccc1F)Nc1ccc2c(c1)OCCO2	1	-4	2	0	5	1
COc1ccc2c(c1)CCCC21NC(=O)N(CC(=O)NC(=O)NCc2ccccc2)C1=O (stereo unspecified)	-3	3	0	-1	8	4
COc1cc(-c2noc(C)c2-c2ccc(N(C)C)nc2)cc(OC)c1OC	-7	-3	36*	36*	12	-12
O=C(CN1C(=O)NC2(CCSC2)C1=O)NCc1ccccc1 (stereo unspecified)	18*	-9	3	-1	7	5
CCCCCCN[C@H]1CCC2C3CC=C4C[C@@H](O)CC[C@]4(C)C3CC[C@@]21C (stereo partly specified)	-12	37*	12	-10	12	-18
COc1ccc(C2/C(=C(/O)c3ccc4c(c3)CC(C)O4)C(=O)C(=O)N2CCCN2CCOCC2)cc1 (stereo unspecified)	6	7	1	0	-22	20*
CN1CCCCC1CCN1c2ccccc2Sc2ccc(S(C)=O)cc21 (stereo unspecified)	-18	88*	1	-2	98*	-18
CC(=O)Nc1cccc(-c2ccnc3c2CC(C(=O)NCc2ccco2)O3)c1 (stereo unspecified)	1	-10	4	3	3	7
NCCCn1c(C(=O)c2cc(Cl)c(N)c(Cl)c2)c2ccc(C(F)(F)F)cc2[n+]1[O-]	7	-8	7	7	-7	19*
CCN1CCN(c2ncnc3c2nnn3Cc2ccccc2)CC1	2	-6	2	-10	2	-7
SMILES	M4 PAM	CHRM4 antagonist	M4 ag	M5 ag	M5 antag	M5 PAM
O=C(Nc1ccccc1F)c1cc(S(=O)(=O)N2CCOCC2)cs1	5	-12	2	-3	8	-6
COc1ccc(C(CNC(=O)c2cccc(S(=O)(=O)Nc3ccc(F)cc3)c2)N2CCOCC2)cc1 (stereo unspecified)	3	9	3	2	12	3
CCOC(=O)c1ccc2ncc(C(=O)OCC)c(NCCCN3CCOCC3)c2c1	5	3	1	-2	-3	5
O=C1/C(=C/c2cccc(Br)c2)SC(=S)N1CCC(=O)N(CCO)c1ccccc1	4	-8	1	2	4	9
Cc1ccc(N2C(=O)[C@@H]3[C@H](C2=O)C2c4ccccc4C=NN2[C@@H]3C(=O)c2ccc(Cl)cc2)cc1 (stereo partly specified)	7	-12	4	-3	27*	-10
Cc1n[nH]c(C)c1Cc1c(F)cccc1Cl	2	-2	4	-10	26	28*
CSc1ccc(Cn2c(C)c(C(=O)NCCC#N)sc2=O)cc1	3	4	3	2	-1	1
Fc1cc(F)c(F)c(SCn2cc(Br)cn2)c1F	8	-5	-1	-6	-2	11
CC(=O)c1ccc(Nc2nc3ccccc3nc2NS(=O)(=O)c2cccs2)cc1	-3	-4	2	-2	5	-6
COc1ccc(OCC(=O)Nc2c3c(nn2-c2ccccc2)CS(=O)(=O)C3)cc1	-3	3	2	-1	14	-7
C=Cc1cccc(NC(=O)COc2ccccc2)c1	18	0	0	-3	10	18*
CCSc1ccc(-c2nn(-c3ccccc3)cc2/C=C(/C#N)C(=O)NC)cc1	-4	8	1	-1	-6	-3
O=C1C(=O)N(CCN2CCOCC2)C(c2ccncc2)/C1=C(/O)c1ccc2c(c1)OCO2 (stereo unspecified)	4	6	1	1	-4	0
CCCCOC(=O)C1CN(c2ccccc2)N=C1C(=O)OCC (stereo unspecified)	20*	-8	-1	-6	-5	0
Cc1ccc(C)c2[nH]c(=O)c(CN(Cc3ccc4c(c3)OCO4)Cc3nnnn3Cc3ccco3)cc12	-11	12	11	3	5	-8
Cc1cnc2ccc(F)cc2c1	-2	-5	1	-1	-2	1
O=C1NC[C@H](CCCCN2CCN(Cc3ccccc3)C(=O)C2=O)N(Cc2ccccc2)C1=O	15	-4	1	-4	3	-2
Nc1c(C(=O)c2ccc(Cl)cc2)sc2nc3c(cc12)CCC3	23*	10	1	-2	7	-2
CC1(C(=O)Nc2ccccc2)CCN1C(=O)Cc1ccc(-c2ccccc2)cc1 (stereo unspecified)	-5	-3	10	5	14	-10
CN1C(=O)N(c2ccc(Cl)cc2)C(C)(O)CC1(C)C (stereo unspecified)	-8	-5	-1	-2	18	25*
CCC(C)CCN1C(N(C)C)=NC[C@@H]1C (stereo partly specified)	5	39*	1	-6	8	-9
